The EternaBench riboswitch data

Test system: MS2 coat protein
Experiment: apparent Kd, MS2 coat protein; higher = weaker binding; RNA-MaP array; FMN 200 µM where present
Method in brief: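 SNAP-549-labelled MS2 coat protein, doubled from 0.7 or 1.5 nM to 3 µM, was titrated over designs transcribed by stalled E. coli RNA polymerase on Illumina sequencing-chip clusters. Titrations were run without and then with constant ligand in 100 mM Tris-HCl pH 7.5, 80 mM KCl, 4 mM MgCl2, BSA, DTT, yeast tRNA and Tween-20. The apparent Kd is the median of filtered per-cluster fits to green signal normalised to red-channel RNA signal and control-cluster median Fmax.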

[1] = designed as: ON switch for flavin mononucleotide, no ligand
[2] = ligand present: flavin mononucleotide, designed as: ON switch for flavin mononucleotide
[3] = designed as: OFF switch for flavin mononucleotide, no ligand
[4] = ligand present: flavin mononucleotide, designed as: OFF switch for flavin mononucleotide

| Sequence | apparent Kd [1] [nM] | apparent Kd [2] [nM] | apparent Kd [3] [nM] | apparent Kd [4] [nM] |
| --- | --- | --- | --- | --- |
| AGAUGGUAUAUAGGAUAUCAUGUGCAAACAUGAGGAUCACCCAUGUAGAGACGUCAGUCUAAUAAUGAGAAGGAUAUACCAUCU | 37.1 | 9.97 |  |  |
| GGUGCAUAUGAGAAGGCGAUCAUGAAACAUGAUCGAGGAUAUCAUGUAAACAUGAGGAUCACCCAUGUAUGGGAAUAAUGCACC | 112 | 10.4 |  |  |
| CAGGUAGACUGAGGAUAUACAAUAAACAGCUAGUCUAUCUAGCUGCCCACAUGAGGAUCACCCAUGUAGAAGGCAGUCUGCCUG |  |  | 18.1 | 52.5 |
| CAGCGCUGUCGAGAGGAUAUGCGGUGAUGGACAUGAGGAUCACCCAUGUUAGCGAUAGCAUUACGGUAGAAGGCUCUACAGCUGC | 239 | 14.2 |  |  |
| UAGGGUGUACGAGGAUAUGGGCAUUGGUGGAUCUCAGAAGGCGUAUACGCGCGCAGACAUGAGGAUCACCCAUGUACCCGGCUU | 62.8 | 23.6 |  |  |
| UCGUAACGAGGAUAUACAAGGGUCAGGCCCGCCUGACACACACAUGAGGAUCACCCAUGUAGAAGGUGUAGCGC |  |  | 19.4 | 18.4 |
| GUAGCAUACCGAGGAUAUUCAGGGCGUGGAUAAACAUGAGGAUCACCCAUGUGGCGAAAGCCUAGGGAGAAGGCGGAAUGCUAC | 21.5 | 16.3 |  |  |
| CGGGCCGUCUACAUGAGGAUCACCCAUGUGACGGAAGUAACACAGGAUAUCCUCUAAUUGUAGACGGAGAAGGGUGGCCCGAAU | 28.9 | 159 |  |  |
| ACUUACUGAGGAUAUACAUAGAUUUACAUGAGGAUCACCCAUGUUCCUCUAUGUAUAUAUGUAGAAGGCAGAAGGU |  |  | 24.6 | 77.8 |
| AGAAGUAUGCAGGAUAUGGGAACCUAUUGACAUUCAGAAGGGCAUACAUGAGGAUCACCCAUGUGGCCUCCCAG |  |  | 19.3 | 35.1 |
| AGCAUGUUAGGAUAUGCGAAGUCAGGACACACACUGACGAAGCAGAAGGAACAUGAGGAUCACCCAUGUAAGCA |  |  | 71.8 | 45.7 |
| UGGUACAUGGGAGGAUAUGGGUUGAUAACAUGAGGAUCACCCAUGUUAAAUAUGCCUCUUGGCAACUAGAAGGCCCAUGUACCU | 512 | 41.8 |  |  |
| GUGUAGUCAGGAUAUACAUAGGAAGAGAAUAUAAUAUAAGUACAUGAGGAUCACCCAUGUAGAAGGGACAGUGU |  |  | 35.3 | 39.9 |
| GCGUGUUGAGGAUAUACGAACAUGUCGCCAGAUGUCAUGGUACAUGAGGAUCACCCAUGUAGAAGGUGGUACGC |  |  | 263 | 336 |
| ACAUGAGGAUCACCCAUGUAUACAUAGGAUAUUGGUGAUCAGGGAUGUUUUACAGGAUAUGUCUGCGAGAAGGAUGCAAGAUGU | 398 | 69 |  |  |
| CCGAUAAAUGGAGGAUAUGGAGCCUUAUUGGCUCCAGAAGGCUAAUAACAUGAGGAUCACCCAUGUCGGCGGUCUAAUGACCGA | 81.3 | 33 |  |  |
| AGACAUACUCAAGGAUAUCGUCGUACAUGAGGAUCACCCAUGUCGCACUUCUAAAGAGAAGUUGGCGAGAAGGUGAGGUUCGUU | 18.8 | 7.76 |  |  |
| AAAAAAAAAGUAGAGGAUAUCCAAAUGGCUACAUGAGGAUCACCCAUGUGAAGAAAAGCACAUGAGGAGAAGGCUACAAAAAAAAA | 26.7 | 13.5 |  |  |
| AUAGAAGACUAGAAGGAUUUAGUUGUAUAUUGUCGAGGUAUAUAAUUAGGUAGGAUAUGGGACAUGAGGAUCACCCAUGUUUUG | 28.2 | 15.4 |  |  |
| UGAUAGGACAGAGGAUAUACGUGCUAGAGAUACUAGCAAAAUAUCCUUACAUGAGGAUCACCCAUGUAGAAGGCUGUCCUAUCU |  |  | 20 | 20.2 |
| AAGGAUAGAGGAUAUACAUAGAUACAGAUUCAUGUGGUCCUACAUGAGGAUCACCCAUGUAGAAGGCUAUCCUA |  |  | 240 | 56.8 |
| AGGUUGGGAGGAUAUCCAAUAUAUGACAUGAGGAUCACCCAUGUUUCCACUCGUACCUCCGGAGAAGGCCCUUCCA |  |  | 21.7 | 23 |
| GUUAGUUAAGGAUAUACUGGGAGCUGCGGCGUCUCGCCGCAACAUGAGGAUCACCCAUGUAGAAGGUGACCGUU |  |  | 640 | 285 |
| AGUGUCAUCGAGAAGGCUUCAACAUGAGGAUCACCCAUGUUGUAAUAUGGGAGGAUAUCGAUGAUACAGCUACGUUUCGUAGCA | 7 | 5.03 |  |  |

| Sequence | apparent Kd [1] [nM] | apparent Kd [2] [nM] | apparent Kd [3] [nM] | apparent Kd [4] [nM] |
| --- | --- | --- | --- | --- |
| AUAAUAAAGGAGGAUAUCGUAUCGGAAACGAUACGAGAAGGUCUAACAUGAGGAUCACCCAUGUUCCUCAAAUA |  |  | 43.6 | 68 |
| UGGUACUAUGGAGGAUAUGGGAAGAUACAUGAGGAUCACCCAUGUUUAAGAAUGCCGAGAGGCAACUAGAAGGCCCUAGUACCU | 349 | 32.7 |  |  |
| CUGUGACGGUGCGCAAGUGGACGGAGAAGGGACACAUGAGGAUCACCCAUGUGAGCCUGCUAUUGUCAGGAUAUCCGUUCGUAC |  |  | 8.69 | 13.8 |
| ACCAUGUAAGGAUAUGCGCGGCCCUAAAUCAAUGAGCAAGCGCAGAAGGUACAUGAGGAUCACCCAUGUCACCG |  |  | 16.6 | 51.4 |
| CGCAGUACUUAGGUACCACACAUGAGGAUCACCCAUGUAUCACAGGAUAUGCAUGAUAUAUUCAGGCAGAAGGGUGAUCUUACC | 79.7 | 318 |  |  |
| GUGGUCAGACAUGAGGAUCACCCAUGUGGAAUAAAUAACGUCAAGGAUAUACAAUAUAGGAUAUAGUAGAAGGUGAGAUUGGUG | 114 | 113 |  |  |
| CGCCUGCGUAGAAUUAGCAGCUGACAGGAUAUGACAUGAGGAUCACCCAUGUGAAAUAAGAAGAGUCAGAAGGGUCACGACGCG |  |  | 10.8 | 8.77 |
| CUCCUCCCGAAGGAUAUCCACGCCAACUUCGUAGGAGAAGGUCGGACAUGAGGAUCACCCAUGUGGCCAUGGUU |  |  | 18.5 | 40.3 |
| AUUAUGACCGAGUUAUAGUUCCAAACAUGAGGAUCACCCAUGUAGGAUAUCAGCACGAUAAGUGCUGAGAAGGACAUCUCGGUC |  |  | 14.9 | 16.1 |
| GAGAUACAUGAGGAUCACCCAUGUGAGGAUAUCGGUUGGAGGAGGUGGAGGUUGAGUACGAGAAGGCACGGAUC |  |  | 25 | 28.3 |
| AAUAAACACACAGGAUAUAGCAUCGACGUUGCGAACUUAGCGACGUCGAUGCUAGAAGGGUGAAAACAUGAGGAUCACCCAUGU | 73.3 | 19.2 |  |  |
| AGAUAACACCAGAAGGACAUGAGGAUCACCCAUGUAGGAUAUGGGCAUCACUCGAGAAAGAUACGACCAAAAGGACACGCGAUC | 85 | 10.3 |  |  |
| GUUGCACAAGUUAACAUGAGGAUCACCCAUGUCAAAAGACAUGAGGAUAUGGAUGUGAAGAUAAUCCAGAAGGCAUAAUGCUAA | 596 | 129 |  |  |
| GGUGGACAUGAGGAUCACCCAUGUGAGGAUAUCGGCCGGUUCGCGGUGGCUGGCGUCUCGAGAAGGCACAUAGU |  |  | 99.1 | 139 |
| UUGCGGUAGGAGAAGGACAGAGGCUUAAUUACAUACAUGAGGAUCACCCAUGUAGGAUAUCCUACCUAACGCGGACUCCUCCAG |  |  | 7.65 | 7.83 |
| ACCGUAUGAACAUGAGGAUCACCCAUGUAAACGGAAACGAAUGAGGAUAUCGAUAGCAAAGCUAUCGAGAAGGCAUGGGACGGU | 64.5 | 26.8 |  |  |
| GGAUCCAACACAGGAUAUGCUGGACUUUGUCCAGCAGAAGGGUGAAGAACAUGAGGAUCACCCAUGUGGAUCCAUAUAUUUAAC | 240 | 16.8 |  |  |
| UGUGUGAGACAGGAUAUGCUGGUUGUGUGGCGGGUAGAAGGGUCUACAUGAGGAUCACCCAUGUGGCCGGUUGG |  |  | 22 | 22.8 |
| GCUGCGCGAGGAUAUGCGGUUCGCGCGGUGGCCGCUGGCGGACAUGAGGAUCACCCAUGUAGAAGGCGUGCGGG |  |  | 17 | 19.4 |
| GUGCCUUGGGAGAAGGUUAUAUGCAAAGCAUUUAAAGGAUAUUCAUACCGGAAACGGACAUGAGGAUCACCCAUGUGGCACAAA | 1280 | 128 |  |  |
| GCUGUGGCAUGAGGAUAUGGUCAGCUUUGCUGACCAGAAGGCAUGUCAAUAGACAUGAGGAUCACCCAUGUAGUUAACACAGCA | 572 | 40.7 |  |  |
| AAAUUUAACGAAGGAUAUGCUGACAUGAGGAUCACCCAUGUGUGCCUUGUGUUGCUGAUUAGGUUGCAGAAGGUCGUAUACAUA |  |  | 330 | 1230 |
| CAGGCCUUAGGAUAUACACGGUGUCGAACGAGCUCCUACACACAUGAGGAUCACCCAUGUAGAAGGAAGGGAUA |  |  | 24.6 | 32 |
| GGAUAGAACAGAGGAUAUACGUGCUAGAGAUACUAGCAAAAUUUCCUCACAUGAGGAUCACCCAUGUAGAAGGCUGUCCUAUCG |  |  | 11.8 | 208 |
